Reference: ChEMBL document CHEMBL1138901, “Design, synthesis, and biological evaluation of the combinatorial library with a new spirodiketopiperazine scaffold. Discovery of novel potent and selective low-molecular-weight CCR5 antagonists” (J Med Chem, 2006)
The source made the active and inactive calls. No cut-off for these calls is given here.

Tests used:
[1] = molecular target: T1, C-X-C chemokine receptor type 4 (Homo sapiens, UniProt P61073); test: Inhibition of radio-isotope labeled SDF1-alpha binding to human recombinant CXCR4
[2] = test system: Human immunodeficiency virus 1; test: Antiviral activity against T cell tropic HIV1 X4; assay type: functional, organism-based
[3] = molecular target: T1, C-X-C chemokine receptor type 4; test: Antagonist activity against human recombinant CXCR4 expressed in CHO cells assessed as inhibition of human SDF1-alpha-stimulated calcium mobilization; assay type: functional, cell-based
Procedure, shortened: (§1)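 Human chemokine receptor-overexpressing CHO cells were stimulated with the matching human endogenous ligand, and calcium mobilization was read out. Library members were tested at 30 µM. Crude products were dissolved in DMSO as 10 mM stocks and used without further purification.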

[4] = molecular target: T2, C-C chemokine receptor type 2 (Homo sapiens, UniProt P41597); test: Antagonist activity against human recombinant CCR2 expressed in CHO cells assessed as inhibition of human MCP1-stimulated calcium mobilization; assay type: functional, cell-based; procedure, shortened: as §1
[5] = molecular target: T3, C-C chemokine receptor type 5 (Homo sapiens, UniProt P51681); test: Antagonist activity against human recombinant CCR5 expressed in CHO cells assessed as inhibition of human MIP-1-alpha-stimulated calcium mobilization; assay type: functional, cell-based; procedure, shortened: as §1
[6] = molecular target: T2, C-C chemokine receptor type 2; test: Inhibition of radio-isotope labeled MCP1 binding to human recombinant CCR2
[7] = molecular target: T3, C-C chemokine receptor type 5; test: Inhibition of radio-isotope labeled MIP1-alpha binding to human recombinant CCR5
[8] = molecular target: C-C chemokine receptor type 4 (Homo sapiens, UniProt P51679); test: Antagonist activity against human recombinant CCR4 expressed in CHO cells assessed as inhibition of human […]-stimulated calcium mobilization; assay type: functional, cell-based; procedure, shortened: as §1
[9] = molecular target: Sigma non-opioid intracellular receptor 1 (Homo sapiens, UniProt Q99720); test: Binding affinity to sigma receptor
[10] = molecular target: Muscarinic acetylcholine receptor M3 (Homo sapiens, UniProt P20309); test: Binding affinity to muscarinic M3 receptor
Sequence of Muscarinic acetylcholine receptor M3 (P20309 whole entry): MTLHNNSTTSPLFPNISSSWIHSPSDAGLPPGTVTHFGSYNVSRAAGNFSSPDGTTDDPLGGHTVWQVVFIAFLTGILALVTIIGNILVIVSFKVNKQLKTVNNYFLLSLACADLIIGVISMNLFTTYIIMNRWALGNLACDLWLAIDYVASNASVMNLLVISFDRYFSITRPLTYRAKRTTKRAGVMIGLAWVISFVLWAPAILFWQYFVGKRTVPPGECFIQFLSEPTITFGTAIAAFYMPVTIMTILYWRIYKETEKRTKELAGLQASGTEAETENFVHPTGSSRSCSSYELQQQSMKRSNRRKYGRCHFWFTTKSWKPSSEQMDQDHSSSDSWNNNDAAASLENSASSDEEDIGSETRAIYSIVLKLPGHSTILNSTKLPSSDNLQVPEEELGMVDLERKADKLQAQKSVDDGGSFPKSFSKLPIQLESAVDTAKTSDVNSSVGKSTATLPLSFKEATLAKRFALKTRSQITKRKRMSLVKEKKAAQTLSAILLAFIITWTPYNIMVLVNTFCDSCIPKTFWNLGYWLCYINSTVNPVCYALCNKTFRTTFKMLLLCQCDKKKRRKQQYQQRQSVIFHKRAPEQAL

T3 sequence (P51681 whole entry): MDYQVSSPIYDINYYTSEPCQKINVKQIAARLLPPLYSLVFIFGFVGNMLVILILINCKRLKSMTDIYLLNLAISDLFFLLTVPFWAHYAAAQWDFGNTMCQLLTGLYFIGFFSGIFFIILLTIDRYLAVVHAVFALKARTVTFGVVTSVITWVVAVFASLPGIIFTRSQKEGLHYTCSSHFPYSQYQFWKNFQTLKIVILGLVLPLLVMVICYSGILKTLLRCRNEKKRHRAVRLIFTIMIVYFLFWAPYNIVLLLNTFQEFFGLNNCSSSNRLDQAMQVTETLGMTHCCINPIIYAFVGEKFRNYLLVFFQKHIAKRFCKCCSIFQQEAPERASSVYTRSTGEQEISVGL
T2 sequence (P41597 whole entry): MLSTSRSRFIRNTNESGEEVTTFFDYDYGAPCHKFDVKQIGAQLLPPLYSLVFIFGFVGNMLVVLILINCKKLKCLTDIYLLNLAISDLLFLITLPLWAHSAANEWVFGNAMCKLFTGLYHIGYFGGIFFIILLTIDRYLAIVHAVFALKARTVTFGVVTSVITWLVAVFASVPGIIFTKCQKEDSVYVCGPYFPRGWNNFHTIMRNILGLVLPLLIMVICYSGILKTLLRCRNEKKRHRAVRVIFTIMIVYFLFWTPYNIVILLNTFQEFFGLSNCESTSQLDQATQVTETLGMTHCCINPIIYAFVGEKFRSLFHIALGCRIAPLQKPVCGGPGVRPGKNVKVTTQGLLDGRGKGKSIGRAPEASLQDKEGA
Sequence of C-C chemokine receptor type 4 (P51679 whole entry, looked up): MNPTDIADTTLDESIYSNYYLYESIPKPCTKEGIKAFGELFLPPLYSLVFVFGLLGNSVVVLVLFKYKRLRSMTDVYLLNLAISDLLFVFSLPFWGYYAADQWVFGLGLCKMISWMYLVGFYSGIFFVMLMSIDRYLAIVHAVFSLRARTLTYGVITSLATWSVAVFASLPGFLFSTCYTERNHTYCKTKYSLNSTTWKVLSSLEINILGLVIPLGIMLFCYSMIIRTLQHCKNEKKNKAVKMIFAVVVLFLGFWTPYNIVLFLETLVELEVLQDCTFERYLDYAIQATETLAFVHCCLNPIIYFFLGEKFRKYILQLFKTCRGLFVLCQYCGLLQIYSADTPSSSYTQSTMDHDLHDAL
T1 sequence (P61073 whole entry): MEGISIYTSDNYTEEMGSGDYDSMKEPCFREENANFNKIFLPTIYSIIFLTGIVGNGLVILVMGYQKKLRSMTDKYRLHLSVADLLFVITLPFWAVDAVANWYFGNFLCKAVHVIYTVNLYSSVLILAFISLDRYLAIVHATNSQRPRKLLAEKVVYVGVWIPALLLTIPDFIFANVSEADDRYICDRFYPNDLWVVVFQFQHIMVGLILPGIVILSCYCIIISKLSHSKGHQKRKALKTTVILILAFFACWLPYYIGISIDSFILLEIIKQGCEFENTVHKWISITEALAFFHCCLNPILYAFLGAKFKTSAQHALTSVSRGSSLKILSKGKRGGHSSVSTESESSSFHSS
Sequence of Sigma non-opioid intracellular receptor 1 (Q99720 whole entry): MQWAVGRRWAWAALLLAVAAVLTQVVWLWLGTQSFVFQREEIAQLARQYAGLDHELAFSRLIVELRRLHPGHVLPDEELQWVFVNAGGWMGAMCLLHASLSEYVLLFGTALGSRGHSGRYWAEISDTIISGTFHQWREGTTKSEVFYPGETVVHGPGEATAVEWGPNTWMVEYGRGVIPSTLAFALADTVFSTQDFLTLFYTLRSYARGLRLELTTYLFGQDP

Row | SMILES | IC50 [1] | Activity [2] | IC50 [3] | IC50 [4] | IC50 [5] | IC50 [6] | IC50 [7] | IC50 [8] | IC50 [9] | IC50 [10]
1 | CCCCN1C(=O)C(CC(C)C)NC(=O)C12CCN(Cc1ccc(Oc3ccccc3)cc1)CC2 (stereo unspecified) | > 10 µM | inactive | > 10 µM | > 10 µM | 0.12 µM | > 10 µM | 0.083 µM |  |  | 
2 | CCCN1C(=O)[C@H](CC(C)C)NC(=O)C12CCN(CCCCCCc1ccccc1)CC2 |  | inactive | > 10 µM | > 10 µM | 2 µM |  |  | > 10 µM |  | 
3 | CCCCN1C(=O)C(CC2CCCCC2)NC(=O)C12CCN(Cc1ccc3c(c1)OCCO3)CC2 (stereo unspecified) | > 10 µM | inactive | > 10 µM | > 10 µM | 0.02 µM | > 10 µM | 0.0025 µM |  | 0.183 µM | 2.07 µM
4 | CCCCN1C(=O)C(CC2CCCCC2)NC(=O)C12CCN(Cc1ccc(Oc3ccccc3)cc1)CC2 (stereo unspecified) | > 10 µM | inactive | > 10 µM | > 10 µM | 0.17 µM | > 10 µM | 0.0061 µM |  |  | 
5 | CCCN1C(=O)[C@@H](CC2CCCCC2)NC(=O)C12CCN(CCCCCCc1ccccc1)CC2 | > 10 µM | inactive | > 10 µM | > 10 µM | 0.27 µM |  | 0.86 µM | > 10 µM |  | 
6 | CC(C)C[C@H]1NC(=O)C2(CCN(Cc3ccccc3)CC2)N(Cc2ccccc2)C1=O |  | inactive | > 30 µM | > 30 µM | 7.6 µM |  |  | > 30 µM |  | 
7 | CCCCN1C(=O)C(CC(C)C)NC(=O)C12CCN(Cc1ccccc1)CC2 (stereo unspecified) | > 10 µM | inactive | > 30 µM | > 30 µM | 0.9 µM |  | 0.56 µM | > 30 µM |  | 
8 | CCCN1C(=O)[C@@H](CC(C)C)NC(=O)C12CCN(CCCCCCc1ccccc1)CC2 |  | inactive | > 10 µM | > 10 µM | 3 µM |  |  | > 10 µM |  | 
9 | CCCN1C(=O)[C@H](CC2CCCCC2)NC(=O)C12CCN(CCCCCCc1ccccc1)CC2 | > 10 µM | inactive | > 10 µM | > 10 µM | 0.3 µM |  | 0.61 µM | > 10 µM |  | 
10 | CCCN1C(=O)C(CC(C)C)NC(=O)C12CCN(Cc1ccc(Oc3ccccc3)cc1)CC2 (stereo unspecified) | > 30 µM | inactive | > 30 µM | > 30 µM | 0.5 µM | > 30 µM | 0.017 µM | > 30 µM |  | 
11 | CCCCN1C(=O)C(CC2CCCCC2)NC(=O)C12CCN(Cc1ccc(OC)cc1)CC2 (stereo unspecified) | > 30 µM | inactive | > 30 µM | > 30 µM | 0.12 µM | > 30 µM | 0.0045 µM |  |  | 
12 | CCCCN1C(=O)C(CC(C)C)NC(=O)C12CCN(Cc1ccc3c(c1)OCCO3)CC2 (stereo unspecified) | > 10 µM | inactive | > 10 µM | > 10 µM | 0.17 µM | > 10 µM | 0.02 µM |  |  | 
13 | C=CCOc1ccc(CN2CCC3(CC2)C(=O)NC(CC2CCCCC2)C(=O)N3CCCC)cc1 (stereo unspecified) | > 10 µM | inactive | > 10 µM | > 10 µM | 0.05 µM | > 10 µM | 0.011 µM |  |  | 
14 | CCCCN1C(=O)C(CC(C)C)NC(=O)C12CCN(CCCCCCc1ccccc1)CC2 (stereo unspecified) | > 10 µM | inactive | 6.7 µM | > 10 µM | 0.27 µM | > 10 µM | 0.038 µM | > 10 µM |  | 
15 | CC(C)C[C@@H]1NC(=O)C2(CCN(Cc3ccccc3)CC2)N(Cc2ccccc2)C1=O |  | inactive | > 30 µM | > 30 µM | 3.2 µM |  |  | > 30 µM |  | 
